# Test results reported in PMC9298202 (Chemmedchem, 2021).
# Read-outs that look alike come from different tables or passages of the source.
# Tests used:
# J774.2 macrophages = assay: Cytotoxicity in J774.2 macrophages; assay type: cell-based; conditions: read-out: Toxicity in macrophages IC50
# Vero cells = assay: Cytotoxicity in Vero cells; assay type: cell-based; conditions: read-out: Vero cells toxicity IC50
# In short: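 Vero cells were grown in RPMI + 10% inactivated FBS at 37 °C in humidified 5% CO2. They were resuspended at 1×10^5 cells/mL, cultured 2 days, then given fresh medium with test compound for 72 h. Viability was read by flow cytometry. IC50 was derived by linear regression from Kc values; results average four determinations.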
# [1] = test system: Leishmania infantum promastigote forms; assay: In vitro activity on promastigote; assay type: cell-based; conditions: for Selectivity index Promastigote forms: L. infantum, IC50 macrophages toxicity/IC50 activity; for IC50: Leishmania infantum, read-out: Activity IC50 Promastigote forms
# [2] = test system: Leishmania braziliensis promastigote forms; assay: In vitro activity on promastigote; assay type: cell-based; conditions: for Selectivity index Promastigote forms: L. braziliensis, IC50 macrophages toxicity/IC50 activity; for IC50: Leishmania braziliensis, read-out: Activity IC50 Promastigote forms
# In short: (§1)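 Extracellular promastigotes were tested at 1, 10, 25 and 200 µM, and IC50 was derived by linear regression from Kc values, averaging four determinations.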
# [3] = test system: Leishmania donovani promastigote forms; assay: In vitro activity on promastigote; assay type: cell-based; conditions: for IC50: Leishmania donovani, read-out: Activity IC50 Promastigote forms; for Selectivity index Promastigote forms: L. donovani, IC50 macrophages toxicity/IC50 activity
# In short: as §1
# [4] = test system: Trypanosoma cruzi SN3 epimastigote forms; assay: Epimastigote assay, T. cruzi SN3; assay type: cell-based; conditions: for Selectivity index Epimastigote forms: T. cruzi SN3, IC50 Vero cell toxicity/IC50 activity; for IC50: Trypanosoma cruzi, read-out: Activity IC50 Epimastigote forms
# In short: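 SN3 epimastigotes (Rhodnius prolixus isolate, Colombia) were grown at 28 °C in Grace's Insect Medium + 10% inactivated FBS. Exponential-phase cells were plated at 5×10^4 parasites/well with test compound in MTL medium at 100, 50, 25, 12,5 and 6,25 µM. Counts after 72 h used a Neubauer chamber. IC50 came from linear regression of Kc values; SI = Vero IC50/epimastigote IC50.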
# [5] = test system: Leishmania infantum amastigote forms; assay: In vitro activity on amastigote; assay type: cell-based; conditions: for Selectivity index Amastigote forms: L. infantum, IC50 macrophages toxicity/IC50 activity; for IC50: Leishmania infantum, read-out: Activity IC50 Amastigote forms
# [6] = test system: Leishmania braziliensis amastigote forms; assay: In vitro activity on amastigote; assay type: cell-based; conditions: for Selectivity index Amastigote forms: L. braziliensis, IC50 macrophages toxicity/IC50 activity; for IC50: Leishmania braziliensis, read-out: Activity IC50 Amastigote forms
# In short: (§2)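 J774.2 macrophages were infected with promastigotes, which became intracellular amastigotes within 1 day; test compounds were then added. IC50 came from linear regression of Kc values at 1, 10, 25 and 200 µM, averaging four determinations.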
# [7] = test system: Leishmania donovani amastigote forms; assay: In vitro activity on amastigote; assay type: cell-based; conditions: for Selectivity index Amastigote forms: L. donovani, IC50 macrophages toxicity/IC50 activity; for IC50: Leishmania donovani, read-out: Activity IC50 Amastigote forms
# In short: as §2
# [8] = test system: Trypanosoma cruzi SN3 amastigote forms; assay: Amastigote assay, T. cruzi SN3; assay type: cell-based; conditions: for Selectivity index Amastigote forms: T. cruzi SN3, IC50 Vero cell toxicity/IC50 activity; for IC50: Trypanosoma cruzi, read-out: Activity IC50 Amastigote forms
# In short: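 Vero cells in RPMI + 10% inactivated FBS (37 °C, 5% CO2) were seeded at 1×10^4 cells/well on coverslips for 2 days. They were infected 10:1 with SN3 metacyclic forms, obtained by 12-day culture of epimastigotes at 28 °C in modified Grace's medium (~40% metacyclic). After 24 h, cells were washed and exposed to 6.25–100 µM for 72 h. Giemsa-stained amastigotes were counted; IC50 from four determinations; SI used Vero IC50.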
# [9] = test system: Trypanosoma cruzi SN3 trypomastigote forms; assay: Trypomastigote activity, T. cruzi SN3; assay type: cell-based; conditions: for Selectivity index Trypomastigote forms: T. cruzi SN3, IC50 Vero cell toxicity/IC50 activity; for IC50: Trypanosoma cruzi, read-out: Activity IC50 Trypomastigote forms
# [10] = test system: Fe-SOD in L. infantum promastigotes; assay: Fe-SOD inhibition, L. infantum; assay type: biochemical, Leishmania infantum; conditions: extent reached in the tested concentration range (Figure 6)
# In short: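 Promastigotes or T. cruzi epimastigotes were grown in MTL (HBSS + 10% heat-inactivated FBS) at 26 °C to ~1×10^7/mL. Log-phase cells were pelleted and held 24 h at 27 °C to excrete SOD. Filtered supernatant was fractionated with 35% then 85% ammonium sulphate and desalted on Sephadex G-25. Activity was measured as NBT reduction (methionine, riboflavin, Triton X-100) at 560 nm before and after 10 min UV illumination.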
# [11] = J774.2 macrophages after 72 h of culture (Table 1)
# [12] = Vero cells after 72 h of culture
# [13] = Chlorocebus sabaeus, Vero, 72 h
Compound,Selectivity index Promastigote forms [1],IC50 [1] [µM],"IC50 (J774.2 macrophages; Mus musculus, J774.2, 72 h) [µM]",Selectivity index Promastigote forms [2],IC50 [2] [µM],IC50 [3] [µM],Selectivity index Epimastigote forms [4],IC50 [4] [µM],IC50 (Vero cells; [13]) [µM],Selectivity index Promastigote forms [3],Selectivity index Amastigote forms [5],IC50 [5] [µM],Selectivity index Amastigote forms [6],IC50 [6] [µM],Selectivity index Amastigote forms [7],IC50 [7] [µM],also measured
1‐[3‐(imidazol‐1‐yl)propylamino]pyridazine [1 b],–,–,–,–,–,–,–,–,–,–,–,–,–,–,–,–,IC50 (J774.2 macrophages; [11]): 18.6 ± 1 µM; IC50 (Vero cells; [12]): 43.6 ± 2.7 µM
"Clc1ccc(NCCc2c[nH]cn2)nn1 [1 c, N ‐(2‐(1H‐imidazol‐4‐yl)ethyl)‐6‐chloropyridazin‐3‐amine]",1 (1),19.9 ± 1.1,17.1 ± 1.7,1 (1),28.1 ± 0.4,57.4 ± 4.1,1 (1),30.5 ± 2.7,39.6 ± 0.9,–,–,–,–,–,–,–,–
"Clc1ccc(NCCCn2ccnc2)nn1 [1 d, N ‐(3‐(1H‐imidazol‐1‐yl)propyl)‐6‐chloropyridazin‐3‐amine]",1 (1),15.3 ± 0.5,19.3 ± 1.1,1,13.5 ± 0.3,20.6 ± 2.3,3 (3),11.8 ± 0.6,33.2 ± 2.8,1 (1),–,–,–,–,–,–,–
"c1ccc2c(NCCc3c[nH]cn3)nncc2c1 [1 e, 1‐[2‐(1H‐imidazol‐4‐yl)ethylamino]phthalazine]",6,10.2,63.9 ± 3.6,4,14.5 ± 1.3,9.6 ± 1.3,21,16.5 ± 0.6,350 ± 7.7,7,9,7.4 ± 0.3,8,8.1 ± 0.4,6,10.8 ± 1.1,Selectivity index Amastigote forms [8]: 24; IC50 [8]: 14.7 ± 1.1 µM; Selectivity index Trypomastigote forms [9]: 22; IC50 [9]: 15.9 ± 1.2 µM
"c1ccc2c(NCCCn3ccnc3)nncc2c1 [1 f, 1‐[3‐(imidazol‐1‐yl)propylamino]phthalazine]",19,11.1 ± 0.4,211 ± 10.3,12,17.8 ± 1.4,52 ± 3.6,1,102 ± 4.1,156 ± 4.6,4,20,10.7 ± 0.7,14,15 ± 0.9,5,44.7 ± 5.6,Selectivity index Amastigote forms [8]: 3; IC50 [8]: 44.3 ± 2.7 µM; Selectivity index Trypomastigote forms [9]: 4; IC50 [9]: 40.8 ± 3.1 µM
"c1ccc2[nH]c(CCNc3nnc(NCCc4nc5ccccc5[nH]4)c4ccccc34)nc2c1 [2 a, N 1,N4‐bis[2‐(1H‐benzo[d]imidazol‐2‐yl)ethyl]phthalazine‐1,4‐diamine]",1(1),19.9 ± 1.4,18.7 ± 1,3,5.8 ± 0.2,4.4 ± 0.2,1 (1),33.5 ± 1.6,38.7 ± 1.7,4,–,–,4,4.4 ± 0.3,–,–,–
"Clc1nnc(NCCc2nc3ccccc3[nH]2)c2ccccc12 [2 b, N‐ [2‐(1H‐benzo[d]imidazol‐2‐yl)ethyl]‐4‐chlorophthalazin‐1‐amine]",1(1),24.5 ± 2.5,25.2 ± 1.7,4,6.1 ± 0.5,10.7 ± 0.4,1 (1),30 ± 0.8,35,2,–,–,5,5.3 ± 0.4,–,–,–
"c1ccc2c(NCCc3cn4ccccc4n3)nnc(NCCc3cn4ccccc4n3)c2c1 [2 c, N 1,N4‐bis(2‐(imidazo[1,2‐a]pyridin‐2‐yl)ethyl)phthalazine‐1,4‐diamine]",–,18.7 ± 1.4,2.4 ± 0.1,–,14.7 ± 0.6,22.4 ± 1.3,1 (1),20.1 ± 1.3,19.6 ± 0.7,–,–,–,–,–,–,–,–
"Clc1nnc(NCCc2cn3ccccc3n2)c2ccccc12 [2 d, 4‐chloro‐N‐(2‐(imidazo[1,2‐a]pyridin‐2‐yl)ethyl)phthalazin‐1‐amine]",–,21.8 ± 2.3,2.4 ± 0.3,–,26.6 ± 5.4,11.9 ± 0.7,1 (1),19.6 ± 0.8,23.8 ± 2.1,–,–,–,–,–,–,–,–
"c1ccc2c(NCCc3c[nH]cn3)ncnc2c1 [3 a, N ‐[2‐(1H‐imidazol‐4‐yl)ethyl]‐quinazolin‐4‐amine]",2,27.7 ± 3,65.2 ± 3.3,2,29.1 ± 2.3,20.4 ± 2,4,25.9 ± 1.2,112 ± 4.8,3,–,–,3,18.9 ± 1.6,–,–,Selectivity index Amastigote forms [8]: 17; IC50 [8]: 6.7 ± 0.8 µM; Selectivity index Trypomastigote forms [9]: 26; IC50 [9]: 4.3 ± 0.3 µM
"c1cnc(NCCCn2ccnc2)cn1 [4 b, N‐(3‐(1H‐imidazol‐1‐yl)propyl)pyrazin‐2‐amine]",15,1.6 ± 0.2,23.8 ± 1.9,16,1.5 ± 0.2,3.6 ± 0.4,2 (2),15.7 ± 0.5,26.8 ± 0.9,7,9,2.7 ± 0.1,10,2.3 ± 0.2,9,2.5,extent of inhibition of enzymatic activity [10]: more than 80%
"c1cnc(NCCCCn2ccnc2)cn1 [4 c, N ‐(4‐(1H‐imidazol‐1‐yl)butyl)pyrazin‐2‐amine]",2,9.6 ± 0.8,22.3 ± 2.3,2,10.7 ± 1.1,7.4 ± 0.4,2 (2),17.9 ± 1.1,29.8 ± 1.6,3,4,5.8 ± 0.2,3,7.7 ± 0.5,4,5.5 ± 0.3,–
"c1cnc(NCCCCCn2ccnc2)cn1 [4 d, N ‐(5‐(1H‐imidazol‐1‐yl)pentyl)pyrazin‐2‐amine]",4,5.8 ± 0.3,22 ± 1.7,6,3.7 ± 0.1,3.8 ± 0.3,2 (2),23.3 ± 0.7,37.2 ± 1.2,6,5,4 ± 0.4,5,4.1 ± 0.3,11,1.9,–
"O=C(Cn1ccnc1[N+](=O)[O-])NCc1ccccc1 [BNZ, benznidazole, reference compound]",–,–,–,–,–,–,0.9,15.8 ± 1.1,13.6 ± 0.9,–,–,–,–,–,–,–,Selectivity index Amastigote forms [8]: 0.6; IC50 [8]: 23.3 ± 4.6 µM; Selectivity index Trypomastigote forms [9]: 2.2; IC50 [9]: 6.2 ± 0.7 µM
Glucantime [reference compound],–,–,–,–,–,–,–,–,–,–,–,–,–,–,–,–,IC50 (J774.2 macrophages; [11]): 15.2 ± 1 µM
N‐ [2‐(1H‐imidazol‐4‐yl)ethylamino]pyrazine [4 a],–,–,–,–,–,–,–,–,–,–,–,–,–,–,–,–,IC50 (J774.2 macrophages; [11]): 21.9 ± 1.5 µM; IC50 (Vero cells; [12]): 31 ± 2.6 µM
